In ChEMBL document CHEMBL1135791, “Lysergamides of isomeric 2,4-dimethylazetidines map the binding orientation of the diethylamide moiety in the potent hallucinogenic agent N,N-diethyllysergamide (LSD)” (J Med Chem, 2002):
Values joined by “and” are separate entries in the source; they are usually repeats but may differ in a detail not shown here. Identical values can stand only once.

Legend:
[1] = target: T1, 5-hydroxytryptamine receptor 2B (Homo sapiens, UniProt P41595); experiment: Binding affinities against 5-hydroxytryptamine 2B receptor
T1 sequence (P41595 whole entry): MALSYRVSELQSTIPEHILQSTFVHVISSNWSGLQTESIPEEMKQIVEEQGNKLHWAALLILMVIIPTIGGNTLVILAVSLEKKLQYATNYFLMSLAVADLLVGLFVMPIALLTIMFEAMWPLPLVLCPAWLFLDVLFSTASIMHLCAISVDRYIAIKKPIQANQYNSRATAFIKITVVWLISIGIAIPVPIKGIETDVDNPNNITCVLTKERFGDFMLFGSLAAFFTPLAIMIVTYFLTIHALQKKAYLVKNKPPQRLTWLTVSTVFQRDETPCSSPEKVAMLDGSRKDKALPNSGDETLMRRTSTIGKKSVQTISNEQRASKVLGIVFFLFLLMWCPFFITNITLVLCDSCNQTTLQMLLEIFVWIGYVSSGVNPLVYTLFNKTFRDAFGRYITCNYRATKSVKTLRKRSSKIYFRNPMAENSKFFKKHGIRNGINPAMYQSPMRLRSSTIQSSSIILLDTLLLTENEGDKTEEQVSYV
In short: (§1)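 Screening-panel competition binding. […] Each Ki was replicated 2–3 times and is reported as mean ± SEM from nonlinear fitting. Receptor source and radioligand are not given beyond an online protocol.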

Rattus norvegicus [2] = experiment: Compound was evaluated for effective dose measured in mg/kg following a dose of 0.08 mg/kg and 0.194 uM/kg (95%CI); range 0.030-0.075; format: functional
Rattus norvegicus [3] = experiment: Compound was evaluated for the percentage of rats disrupted following a dose of 0.02 mg/kg and 0.049 uM/kg; format: functional
In short: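 LSD-trained rats (0.08 mg/kg ip vs saline, two-lever, FR50) were given the test drug ip 30 min before extinction sessions, with ≥8 rats per dose. A session was scored as disrupted if 50 presses on one lever were not completed within 5 min. The value is the percentage of rats disrupted at each dose.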

[4] = target: 5-hydroxytryptamine receptor 7 (Homo sapiens, UniProt P34969); experiment: Binding affinities against 5-hydroxytryptamine 7 receptor
5-hydroxytryptamine receptor 7, sequence (P34969 whole entry): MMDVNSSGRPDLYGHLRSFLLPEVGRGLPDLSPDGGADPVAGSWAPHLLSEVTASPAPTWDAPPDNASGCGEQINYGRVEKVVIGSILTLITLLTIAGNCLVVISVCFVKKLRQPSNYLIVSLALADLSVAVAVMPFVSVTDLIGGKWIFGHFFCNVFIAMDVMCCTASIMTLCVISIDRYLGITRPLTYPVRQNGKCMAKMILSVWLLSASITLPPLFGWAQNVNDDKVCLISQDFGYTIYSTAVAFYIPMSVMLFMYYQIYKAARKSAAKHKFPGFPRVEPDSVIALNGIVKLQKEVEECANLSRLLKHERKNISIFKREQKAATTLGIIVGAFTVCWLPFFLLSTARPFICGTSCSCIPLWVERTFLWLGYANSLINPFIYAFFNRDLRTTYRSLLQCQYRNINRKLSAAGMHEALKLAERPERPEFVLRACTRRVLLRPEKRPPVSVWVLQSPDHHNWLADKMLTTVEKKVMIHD

[5] = target: T2, 5-hydroxytryptamine receptor 5A (Homo sapiens, UniProt P47898); experiment: Binding affinities against 5-hydroxytryptamine 5A receptor; in short: as §1
T2 sequence (P47898 whole entry): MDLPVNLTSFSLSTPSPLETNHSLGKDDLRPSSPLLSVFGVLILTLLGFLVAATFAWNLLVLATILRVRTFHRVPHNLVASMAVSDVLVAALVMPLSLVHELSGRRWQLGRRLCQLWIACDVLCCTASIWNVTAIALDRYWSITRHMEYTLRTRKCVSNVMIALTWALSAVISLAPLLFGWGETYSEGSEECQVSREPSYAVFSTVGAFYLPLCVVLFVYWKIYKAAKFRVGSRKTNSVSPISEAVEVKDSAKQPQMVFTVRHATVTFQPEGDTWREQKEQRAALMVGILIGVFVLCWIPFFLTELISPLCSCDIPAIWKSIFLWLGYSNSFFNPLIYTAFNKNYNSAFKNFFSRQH

[6] = target: T3, 5-hydroxytryptamine receptor 6 (Homo sapiens, UniProt P50406); experiment: Binding affinities against 5-hydroxytryptamine 6 receptor; in short: as §1
T3 sequence (P50406 whole entry): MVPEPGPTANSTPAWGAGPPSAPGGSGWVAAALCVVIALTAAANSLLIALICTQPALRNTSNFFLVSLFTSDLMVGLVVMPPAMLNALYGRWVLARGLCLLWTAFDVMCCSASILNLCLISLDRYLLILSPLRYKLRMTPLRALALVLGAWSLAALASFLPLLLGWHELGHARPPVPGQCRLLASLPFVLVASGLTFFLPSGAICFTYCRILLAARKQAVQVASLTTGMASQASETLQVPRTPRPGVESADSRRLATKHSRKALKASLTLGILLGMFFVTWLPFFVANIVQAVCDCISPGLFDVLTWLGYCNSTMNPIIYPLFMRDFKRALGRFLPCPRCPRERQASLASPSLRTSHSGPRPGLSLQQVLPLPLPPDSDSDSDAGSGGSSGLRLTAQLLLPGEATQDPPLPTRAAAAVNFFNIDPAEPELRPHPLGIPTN

D(2) dopamine receptor [7] = target: T4, D(2) dopamine receptor (Homo sapiens, UniProt P14416); experiment: Binding affinity against Dopamine receptor D2; in short: as §1
T4 sequence (P14416 whole entry): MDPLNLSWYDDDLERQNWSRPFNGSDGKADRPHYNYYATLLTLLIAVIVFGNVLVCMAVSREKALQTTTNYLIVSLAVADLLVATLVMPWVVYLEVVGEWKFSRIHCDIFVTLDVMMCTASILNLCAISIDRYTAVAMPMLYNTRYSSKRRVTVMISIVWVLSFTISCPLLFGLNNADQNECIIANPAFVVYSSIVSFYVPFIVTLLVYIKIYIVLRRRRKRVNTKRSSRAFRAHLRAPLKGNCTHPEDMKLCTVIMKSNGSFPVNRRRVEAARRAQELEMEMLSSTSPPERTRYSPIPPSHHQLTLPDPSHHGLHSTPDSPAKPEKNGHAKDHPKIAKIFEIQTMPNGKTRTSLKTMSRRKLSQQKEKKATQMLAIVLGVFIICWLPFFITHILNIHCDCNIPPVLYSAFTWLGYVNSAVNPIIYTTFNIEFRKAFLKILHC

[8] = target: T5, 5-hydroxytryptamine receptor 1D (Homo sapiens, UniProt P28221); experiment: Binding affinities against 5-hydroxytryptamine 1D receptor alpha; in short: as §1
T5 sequence (P28221 whole entry): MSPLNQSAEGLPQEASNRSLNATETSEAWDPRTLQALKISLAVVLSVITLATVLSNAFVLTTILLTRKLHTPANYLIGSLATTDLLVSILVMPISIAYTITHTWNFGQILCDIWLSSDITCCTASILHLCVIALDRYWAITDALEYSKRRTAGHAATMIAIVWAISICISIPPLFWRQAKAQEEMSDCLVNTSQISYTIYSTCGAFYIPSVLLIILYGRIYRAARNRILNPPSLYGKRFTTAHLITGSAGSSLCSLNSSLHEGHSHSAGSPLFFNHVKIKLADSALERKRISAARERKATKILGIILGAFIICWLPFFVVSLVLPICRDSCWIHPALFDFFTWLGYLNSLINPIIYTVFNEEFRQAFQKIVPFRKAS

Rattus norvegicus [9] = experiment: Compound was evaluated for the percentage of rats selecting the drug lever (SDL) following a dose of 0.02 mg/kg and 0.049 uM/kg; format: functional
Rattus norvegicus [10] = experiment: Compound was evaluated for the percentage of rats selecting the drug lever (SDL) following a dose of 0.16 mg/kg and 0.388 uM/kg; format: functional
In short: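 Test drug was given ip 30 min before sessions run under extinction, with ≥8 rats per dose. The first lever reaching 50 presses scored as selected. No completion within 5 min counted as disruption.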

[11] = target: 5-hydroxytryptamine receptor 1E (Homo sapiens, UniProt P28566); experiment: Binding affinity towards 5-hydroxytryptamine 1E receptor; in short: as §1
5-hydroxytryptamine receptor 1E, sequence (P28566 whole entry): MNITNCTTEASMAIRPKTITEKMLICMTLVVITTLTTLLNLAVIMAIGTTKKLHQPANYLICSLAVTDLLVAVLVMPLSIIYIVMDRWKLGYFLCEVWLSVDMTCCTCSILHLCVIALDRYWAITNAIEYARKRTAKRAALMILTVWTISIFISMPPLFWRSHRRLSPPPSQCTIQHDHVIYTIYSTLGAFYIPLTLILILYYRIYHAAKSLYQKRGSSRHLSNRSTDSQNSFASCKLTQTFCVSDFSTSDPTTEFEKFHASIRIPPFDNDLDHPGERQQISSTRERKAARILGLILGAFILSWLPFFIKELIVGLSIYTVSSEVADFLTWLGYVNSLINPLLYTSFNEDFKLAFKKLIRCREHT

D(1A) dopamine receptor [12] = target: T6, D(1A) dopamine receptor (Mus musculus, UniProt Q61616); experiment: Binding affinity against Dopamine receptor D1; in short: as §1
T6 sequence (Q61616 whole entry): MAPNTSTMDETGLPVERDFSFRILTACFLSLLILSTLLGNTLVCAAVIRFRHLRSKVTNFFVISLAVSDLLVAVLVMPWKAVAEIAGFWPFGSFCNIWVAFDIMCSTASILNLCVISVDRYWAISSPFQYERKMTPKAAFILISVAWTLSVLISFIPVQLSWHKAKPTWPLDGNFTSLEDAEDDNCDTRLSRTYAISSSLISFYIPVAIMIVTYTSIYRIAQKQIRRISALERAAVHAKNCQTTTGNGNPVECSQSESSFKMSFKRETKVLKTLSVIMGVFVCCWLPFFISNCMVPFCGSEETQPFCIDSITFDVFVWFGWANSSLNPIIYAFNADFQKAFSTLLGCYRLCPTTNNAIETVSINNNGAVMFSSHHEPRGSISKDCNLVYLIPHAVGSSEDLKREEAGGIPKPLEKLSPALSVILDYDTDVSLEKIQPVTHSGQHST

Rattus norvegicus [13] = experiment: Compound was evaluated for the percentage of rats selecting the drug lever (SDL) following a dose of 0.04 mg/kg and 0.097 uM/kg; format: functional
Rattus norvegicus [14] = experiment: Compound was evaluated for effective dose measured in mg/kg following a dose of 0.04 mg/kg and 0.097 uM/kg (95%CI); format: functional
Histamine H1 receptor [15] = target: T7, Histamine H1 receptor (Homo sapiens, UniProt P35367); experiment: Binding affinity against Histamine H1 receptor; in short: as §1
T7 sequence (P35367 whole entry): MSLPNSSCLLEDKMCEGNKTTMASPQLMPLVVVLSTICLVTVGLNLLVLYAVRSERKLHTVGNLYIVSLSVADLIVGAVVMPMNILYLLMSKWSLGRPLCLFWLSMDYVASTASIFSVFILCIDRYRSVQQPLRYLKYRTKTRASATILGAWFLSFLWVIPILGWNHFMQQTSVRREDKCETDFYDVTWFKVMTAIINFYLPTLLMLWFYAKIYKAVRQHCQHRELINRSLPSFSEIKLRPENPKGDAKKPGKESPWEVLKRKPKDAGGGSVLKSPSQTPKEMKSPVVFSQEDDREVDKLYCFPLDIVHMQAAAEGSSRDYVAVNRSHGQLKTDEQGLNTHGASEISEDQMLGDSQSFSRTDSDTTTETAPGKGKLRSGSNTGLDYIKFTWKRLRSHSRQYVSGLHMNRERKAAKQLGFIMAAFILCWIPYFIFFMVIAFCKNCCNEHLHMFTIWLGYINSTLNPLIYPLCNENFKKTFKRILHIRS

[16] = target: T8, 5-hydroxytryptamine receptor 1A (Homo sapiens, UniProt P08908); experiment: Binding affinity against 5-hydroxytryptamine 1A receptor using [3H]8-OH-DPAT as radioligand
T8 sequence (P08908 whole entry): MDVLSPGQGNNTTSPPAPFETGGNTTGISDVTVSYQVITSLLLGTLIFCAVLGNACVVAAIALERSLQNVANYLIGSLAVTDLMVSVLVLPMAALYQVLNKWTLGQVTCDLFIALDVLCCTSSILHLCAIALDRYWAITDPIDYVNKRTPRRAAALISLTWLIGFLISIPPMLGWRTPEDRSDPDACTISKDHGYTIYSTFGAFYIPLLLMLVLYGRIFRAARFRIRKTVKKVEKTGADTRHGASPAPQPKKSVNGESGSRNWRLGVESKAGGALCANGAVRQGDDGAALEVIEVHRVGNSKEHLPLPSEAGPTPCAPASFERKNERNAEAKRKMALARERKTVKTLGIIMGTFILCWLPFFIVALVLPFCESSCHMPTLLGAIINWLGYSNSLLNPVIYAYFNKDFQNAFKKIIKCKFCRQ
In short: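 Competition binding at human 5-HT1A stably expressed in CHO cells (maintained in MEM, 10% dialyzed FBS, hygromycin B; serum-free 5 h before harvest, pellets stored –80 °C). 0.80 nM [3H]8-OH-DPAT, buffer 50 mM Tris/0.5 mM EDTA/10 mM MgCl2 pH 7.4, 60 min at 25 °C, filtration.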

D(1A) dopamine receptor [17] = target: T6, D(1A) dopamine receptor; experiment: Binding affinity towards Dopamine receptor D1; in short: as §1
Rattus norvegicus [18] = experiment: Compound was evaluated for the percentage of rats selecting the drug lever (SDL) following a dose of 0.08 mg/kg and 0.194 uM/kg; format: functional
[19] = target: T1, 5-hydroxytryptamine receptor 2B; experiment: Binding affinities towards 5-hydroxytryptamine 2B receptor; in short: as §1
D(2) dopamine receptor [20] = target: T4, D(2) dopamine receptor; experiment: Binding affinity towards Dopamine receptor D2
Histamine H1 receptor [21] = target: T7, Histamine H1 receptor; experiment: Binding affinity towards Histamine H1 receptor
In short: (§2)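 Screening-panel competition binding. Each Ki was replicated 2–3 times and is reported as mean ± SEM from nonlinear fitting. Receptor source and radioligand are not given beyond an online protocol.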

Rattus norvegicus [22] = experiment: Compound was evaluated for effective dose measured in nmol/kg following a dose of 0.04 mg/kg and 0.097 uM/kg (95%CI); format: functional
[23] = target: T2, 5-hydroxytryptamine receptor 5A; experiment: Binding affinities towards 5-hydroxytryptamine 5A receptor
[24] = target: T8, 5-hydroxytryptamine receptor 1A; experiment: Binding affinity towards 5-hydroxytryptamine 1A receptor using [3H]8-OH-DPAT as radioligand
[25] = target: T5, 5-hydroxytryptamine receptor 1D; experiment: Binding affinities towards 5-hydroxytryptamine 1D receptor alpha; in short: as §1
[26] = target: T3, 5-hydroxytryptamine receptor 6; experiment: Binding affinities towards 5-hydroxytryptamine 6 receptor; in short: as §2
Rattus norvegicus [27] = experiment: Compound was evaluated for effective dose measured in mg/kg following a dose of 0.04 mg/kg and 0.097 uM/kg (95%CI); range 0.027-0.11; format: functional

With `C[C@@H]1C[C@H](C)N1C(=O)[C@@H]1C=C2c3cccc4[nH]cc(c34)CC2N(C)C1` (some centres not stated) the Ki [1] was 0.044 µM, the ED50 (Rattus norvegicus [2]) was 0.047 mg/kg and the D (Rattus norvegicus [3]) was 12%. It also gave a Ki [4] of 0.012 µM, a Ki [5] of 0.016 µM and a Ki [6] of 0.013 µM. The Ki (D(2) dopamine receptor [7]) was 0.06 µM, the Ki [8] was 0.0037 µM and the D (Rattus norvegicus [9]) was 0%. The ED50 (Rattus norvegicus [10]) was 0.03 mg/kg, the Ki [11] was 0.2 µM and the Ki (D(1A) dopamine receptor [12]) was 0.23 µM. It also gave a D (Rattus norvegicus [13]) of 0%, an SDL (Rattus norvegicus [13]) of 33% and a D (Rattus norvegicus [14]) of 20%. The SDL (Rattus norvegicus [14]) was 70%, the Ki (Histamine H1 receptor [15]) was 0.5 µM and the Ki [16] was 0.0011 µM.
For `C[C@@H]1C[C@@H](C)N1C(=O)[C@@H]1C=C2c3cccc4[nH]cc(c34)CC2N(C)C1` (some centres not stated), the Ki (D(1A) dopamine receptor [17]) was 0.34 µM, the D (Rattus norvegicus [3]) was 0% and the ED50 (Rattus norvegicus [18]) was 0.027 mg/kg. The SDL (Rattus norvegicus [18]; 0.08 mg/kg) was 25% and 56%, the D (Rattus norvegicus [9]) was 0% and the Ki [19] was 0.31 µM. It also gave an SDL (Rattus norvegicus [10]) of 40%, a Ki [11] of 0.14 µM and a Ki (D(2) dopamine receptor [20]) of 0.33 µM. The Ki (Histamine H1 receptor [21]) was 1.4 µM, the ED50 (Rattus norvegicus [22]) was 0.066 µmol/kg and the Ki [23] was 0.013 µM. The Ki [24] was 0.0068 µM, the D (Rattus norvegicus [13]) was 10% and the D (Rattus norvegicus [14]) was 17%. The ED50 (Rattus norvegicus [14]) was 0.055 mg/kg, the Ki [25] was 0.002 µM and the Ki [26] was 0.061 µM. It also gave an SDL (Rattus norvegicus [27]) of 80%.
